In ChEMBL document CHEMBL1137761, “Synthesis and activity evaluation of phenylurea derivatives as potent antitumor agents” (Bioorg Med Chem, 2009):
The source made the active and inactive calls. No cut-off for these calls is given here.

How the values were obtained:
CCRF-CEM [1] = assay: Cytotoxicity against human CEM cells after 72 hrs by MTT assay; assay type: functional, cell-based
Method in brief: (§1)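 Cells kept in RPMI-1640 with 10% heat-inactivated FCS plus penicillin/streptomycin at 37 °C, 5% CO2. Seeded at 1 × 10^5 cells per well and treated at 0.001–100 µM for 72 h at 37 °C. Viability read by MTT. IC50 was the concentration killing 50% relative to untreated controls, by non-linear regression. Duplicate wells, three independent experiments.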

CCRF-CEM [2] = assay: Cell cycle arrest in human CEM cells assessed as accumulation at G2/M phase at 10 uM after 18 hrs by flow cytometry; assay type: functional; conditions: in the assay text read “6.4 uM” for “10 uM”
Method in brief: (§2)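 CEM cells grown in RPMI-1640 with 10% heat-inactivated FCS at 37 °C, 5% CO2, exposed to compound for 18 h at 37 °C. Fixed in 70% ethanol 18 h at 4 °C, RNase A (50 µg/ml) 0.5 h at 37 °C, then propidium iodide (final 50 µg/ml) 0.5 h at 4 °C. Flow cytometry on 10^4 cells per sample gave phase distribution.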

CCRF-CEM [3] = assay: Induction of apoptosis in human CEM cells at 10 uM after 18 hrs by flow cytometry; assay type: functional; conditions: in the assay text read “6.4 uM” for “10 uM”
Method in brief: (§3)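 CEM cells exposed 18 h at 37 °C, then ethanol-fixed, RNase-treated and stained with propidium iodide (final 50 µg/ml). Flow cytometry on 10^4 cells per sample. Dead cells were scored as the population left of the G1/G0 peak, reflecting DNA degradation, and reported as percent.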

Bos taurus [4] = organism: Bos taurus; assay: Inhibition of calf brain beta-tubulin polymerization at 6.4 uM after 30 mins by spectrophotometry
Method in brief: (§4)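 Calf brain tubulin (100 µL at 1 mg/ml) was mixed with 400 µL buffer: 0.1 M MES, 1 mM EGTA, 0.5 mM MgCl2, 0.1 mM EDTA, 2.5 M glycerol. Compound or solvent control was added, then GTP to a final 1 mM. OD340 was read at 0 min (baseline) and at 30 min, with assembly at room temperature.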

CCRF-CEM [5] = assay: Cytotoxicity against human CEM cells after 24 hrs by MTT assay; assay type: functional, cell-based
Method in brief: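 CEM cells treated at a range of concentrations for 24 h. Cell death measured by MTT.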

Daudi = assay: Cytotoxicity against human Daudi cells after 72 hrs by MTT assay; assay type: functional, cell-based; method in brief: as §1
MCF7 = assay: Cytotoxicity against human MCF7 cells after 72 hrs by MTT assay; assay type: functional, cell-based; conditions: MCF7, 72 h; method in brief: as §1
Bel-7402 = assay: Cytotoxicity against human Bel7402 cells after 72 hrs by MTT assay; assay type: functional, cell-based; conditions: Bel-7402, 72 h; method in brief: as §1
DU-145 = assay: Cytotoxicity against human DU145 cells after 72 hrs by MTT assay; assay type: functional, cell-based; conditions: DU-145, 72 h; method in brief: as §1
PC-3 = assay: Cytotoxicity against human PC3 cells after 72 hrs by MTT assay; assay type: functional, cell-based; conditions: PC-3, 72 h; method in brief: as §1
[6] = Cytotoxicity against human DND1A cells after 72 hrs by MTT assay; assay type: functional, cell-based; method in brief: as §1
LoVo = assay: Cytotoxicity against human LoVo cells after 72 hrs by MTT assay; assay type: functional, cell-based; method in brief: as §1
MIA PaCa-2 = assay: Cytotoxicity against human MIAPaCa2 cells after 72 hrs by MTT assay; assay type: functional, cell-based; conditions: MIA PaCa-2, 72 h; method in brief: as §1
CCRF-CEM [7] = assay: Cell cycle arrest in human CEM cells assessed as accumulation at G0/G1 phase at 10 uM after 18 hrs by flow cytometry; assay type: functional; conditions: in the assay text read “6.4 uM” for “10 uM”; method in brief: as §2
CCRF-CEM [8] = assay: Cell cycle arrest in human CEM cells assessed as accumulation at S phase at 10 uM after 18 hrs by flow cytometry; assay type: functional; conditions: in the assay text read “6.4 uM” for “10 uM”; method in brief: as §2
CCRF-CEM [9] = assay: Cell cycle arrest in human CEM cells assessed as accumulation at S phase at 6.4 uM after 18 hrs by flow cytometry; assay type: functional; conditions: in the assay text read “10 uM” for “6.4 uM”; method in brief: as §2
CCRF-CEM [10] = assay: Cell cycle arrest in human CEM cells assessed as accumulation at G2/M phase at 6.4 uM after 18 hrs by flow cytometry; assay type: functional; conditions: in the assay text read “10 uM” for “6.4 uM”; method in brief: as §2
CCRF-CEM [11] = assay: Induction of apoptosis in human CEM cells at 6.4 uM after 18 hrs by flow cytometry; assay type: functional; conditions: in the assay text read “10 uM” for “6.4 uM”; method in brief: as §3
Bos taurus [12] = organism: Bos taurus; assay: Inhibition of calf brain beta-tubulin polymerization at 10 uM after 30 mins by spectrophotometry; method in brief: as §4
CCRF-CEM [13] = assay: Cell cycle arrest in human CEM cells assessed as accumulation at G0/G1 phase at 6.4 uM after 18 hrs by flow cytometry; assay type: functional; conditions: in the assay text read “10 uM” for “6.4 uM”; method in brief: as §2
CCRF-CEM [14] = assay: Cell cycle arrest in human CEM cells assessed as accumulation at S phase at 3.3 uM after 18 hrs by flow cytometry; assay type: functional; method in brief: as §2
CCRF-CEM [15] = assay: Cell cycle arrest in human CEM cells assessed as accumulation at G2/M phase at 3.3 uM after 18 hrs by flow cytometry; assay type: functional; method in brief: as §2
CCRF-CEM [16] = assay: Induction of apoptosis in human CEM cells at 3.3 uM after 18 hrs by flow cytometry; assay type: functional; method in brief: as §3
Bos taurus [17] = organism: Bos taurus; assay: Inhibition of calf brain beta-tubulin polymerization at 3.3 uM after 30 mins by spectrophotometry; method in brief: as §4
CCRF-CEM [18] = assay: Cell cycle arrest in human CEM cells assessed as accumulation at G0/G1 phase at 3.3 uM after 18 hrs by flow cytometry; assay type: functional; method in brief: as §2
CCRF-CEM [19] = assay: Cell cycle arrest in human CEM cells assessed as accumulation at G2/M phase at 3.2 uM after 18 hrs by flow cytometry; assay type: functional; method in brief: as §2
CCRF-CEM [20] = assay: Induction of apoptosis in human CEM cells at 3.2 uM after 18 hrs by flow cytometry; assay type: functional; method in brief: as §3
CCRF-CEM [21] = assay: Cell cycle arrest in human CEM cells assessed as accumulation at G0/G1 phase at 3.2 uM after 18 hrs by flow cytometry; assay type: functional; method in brief: as §2
CCRF-CEM [22] = assay: Cell cycle arrest in human CEM cells assessed as accumulation at S phase at 3.2 uM after 18 hrs by flow cytometry; assay type: functional; method in brief: as §2

Molecule `O=C(CBr)Nc1cccc(NC(=O)Nc2ccccc2)c1` has an IC50 (CCRF-CEM [1]) of 860 nM.
`O=C(CCCl)NC(=O)Nc1cccc(NC(=O)CBr)c1` gave an IC50 (CCRF-CEM [1]) of 1900 nM.
For `O=C(CBr)NC(=O)Nc1cccc(NC(=O)CBr)c1`, the Activity (CCRF-CEM [2]) was 13.2%, the Activity (CCRF-CEM [3]) was 24.8% and the inhibition (Bos taurus [4]) was “inactive”. For the same molecule, the Activity (CCRF-CEM [5]) was “Dose-dependent effect”, the IC50 (CCRF-CEM [1]) was 560 nM and the IC50 (Daudi) was 380 nM. The IC50 (MCF7) was 590 nM, the IC50 (Bel-7402) was 4070 nM and the IC50 (DU-145) was 1280 nM. For the same molecule, the IC50 (PC-3) was over 100000 nM, the IC50 [6] was 510 nM and the IC50 (LoVo) was 1990 nM. The IC50 (MIA PaCa-2) was 2810 nM, the Activity (CCRF-CEM [7]) was 48.3% and the Activity (CCRF-CEM [8]) was 13.7%.
`NC(=O)NC(=O)c1cccc(NC(=O)CBr)c1` showed an IC50 (CCRF-CEM [1]) of 725 nM.
Molecule `O=C(CBr)Nc1cccc(NC(=O)NCCCl)c1` has an IC50 (CCRF-CEM [1]) of 770 nM.
Molecule `COc1cc(NC(=O)Nc2cccc(NC(=O)CBr)c2)cc(OC)c1OC` has an IC50 (CCRF-CEM [1]) of 1000 nM.
`O=C(CI)Nc1cccc(NC(=O)NCCCl)c1` gave an Activity (CCRF-CEM [9]) of 30.1%, an Activity (CCRF-CEM [10]) of 2.6% and an Activity (CCRF-CEM [11]) of 33.2%. The inhibition (Bos taurus [12]) was “inactive”, the IC50 (CCRF-CEM [1]) was 100 nM and the Activity (CCRF-CEM [13]) was 34.1%.
`O=CNC(=O)Nc1cccc(NC(=O)CBr)c1` gave an Activity (CCRF-CEM [14]) of 12.9%, an Activity (CCRF-CEM [15]) of 2% and an Activity (CCRF-CEM [16]) of 52.6%. For the same molecule, the inhibition (Bos taurus [17]) was “inactive”, the IC50 (CCRF-CEM [1]) was 850 nM and the Activity (CCRF-CEM [18]) was 33.5%.
`CC(=O)NC(=O)Nc1cccc(NC(=O)CBr)c1` gave an IC50 (CCRF-CEM [1]) of 3200 nM.
Work on `CC(Br)C(=O)Nc1cccc(NC(=O)NCCCl)c1` (centres undefined) yielded an IC50 (CCRF-CEM [1]) of 22700 nM.
Molecule `CC(Br)C(=O)Nc1cccc(NC(=O)NC(=O)CCCl)c1` (centres undefined) has an IC50 (CCRF-CEM [1]) of 2050 nM.
Molecule `CC(Br)C(=O)NC(=O)Nc1cccc(NC(=O)C(C)Br)c1` (centres undefined) has an IC50 (CCRF-CEM [1]) of 1340 nM.
In the case of `CC(=O)NC(=O)Nc1cccc(NC(=O)C(C)Br)c1` (centres undefined), the IC50 (CCRF-CEM [1]) is reported as 10600 nM.
Work on `COc1cc(NC(=O)Nc2cccc(NC(=O)C(C)Br)c2)cc(OC)c1OC` (centres undefined) yielded an IC50 (CCRF-CEM [1]) of 3990 nM.
With `CC(Br)C(=O)Nc1cccc(C(=O)NC(N)=O)c1` (centres undefined) the Activity (CCRF-CEM [19]) was 63.2%, the Activity (CCRF-CEM [20]) was 9.5% and the IC50 (CCRF-CEM [1]) was 1470 nM. For the same molecule, the Activity (CCRF-CEM [21]) was 2% and the Activity (CCRF-CEM [22]) was 25.3%.
For `CC(Br)C(=O)Nc1cccc(NC(=O)NC=O)c1` (centres undefined), the IC50 (CCRF-CEM [1]) was 10200 nM.
